For 13 compounds, MIC, Activity and IC50 results are on record in ChEMBL document CHEMBL1150854, “New prenylated bi- and tricyclic phloroglucinol derivatives from Hypericum papuanum” (J Nat Prod, 2001).

Converted amounts (≈) assume the structure as drawn. The source made the active and inactive calls. The calls are words filed in the database; no cut-off is given here.

One experiment has as its system Bacillus cereus. Description: Antibacterial activity against Bacillus cereus ATCC 10702 by doubling dilution method. It is filed as functional. Put shortly:
(§1)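 Doubling (twofold) broth dilution of pure compounds, modified from an earlier published procedure. Gram-positive strains: B. cereus ATCC 10702, S. epidermidis ATCC 12228, M. luteus ATCC 9341. Read-out is MIC in μg/mL. Chloramphenicol served as positive control.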

Experiment [1] has as its system Staphylococcus epidermidis. As to the kind of experiment: Antibacterial activity against Staphylococcus epidermidis ATCC 12228 by doubling dilution method. Format: functional. Put shortly: as §1
For a further experiment, the system named is KB. As to the kind of experiment: Cytotoxicity against human KB cells. Format: functional, cell-based. Put shortly: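 KB cells (ATCC CCL 17, human nasopharyngeal carcinoma), run by the method of earlier published work. Each test done at least in triplicate. Value given as IC50 in μg/mL. Podophyllotoxin served as positive control.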
The subject of the next experiment is Micrococcus luteus. Description: Antibacterial activity against Micrococcus luteus ATCC 9341 by doubling dilution method. It is filed as functional. Put shortly: as §1
Setting [2] is: Bacillus cereus, ATCC 10702, read-out: MIC.
[3] abbreviates: Staphylococcus epidermidis, ATCC 12228, read-out: MIC.
The mark [4] stands for this setting: Homo sapiens, KB, read-out: IC50.

For orientation: MIC means the lowest concentration found to suppress growth. For the compound `CCC(=O)C1=C(O)C2=C(OC(C)(C)C=C2)C(C)(CC=C(C)C)C1=O` (stereo in doubt; 6) [HYPERGUINONE A], the MIC (in the experiment with Bacillus cereus; in experiment [1]) was 32 µg/mL (≈ 96.8 µM) each time.
`CCC(=O)C1=C(O)C2=C(OC(C)(C)C=C2)C(C)(CC=C(C)C)C1=O` (stereo in doubt; 6a) [HYPERGUINONE A]: the MIC (with Bacillus cereus (setting [2]); in experiment [1] (setting [3])) was 32 µg/mL (≈ 96.8 µM) each time.
For `CC(C)=CCC1(C)C(=O)C(C(=O)C(C)C)=C(O)C2=C1OC(C)(C)C=C2` (stereo in doubt; 7), the result in experiment [1] was inactive.
Usually IC50 stands for the concentration that gives 50% inhibition. With `CC(C)=CCC1(C)C(=O)C(C(=O)C(C)C)=C(O)C2=C1OC(C)(C)C=C2` (stereo in doubt; 7) [HYPERGUINONE B], the minimum inhibitory concentration (MIC) against Bacillus cereus came to 32 µg/mL (≈ 92.9 µM). The same compound gave a half-inhibitory concentration (IC50) in the experiment on KB (kb) of 13 µg/mL (≈ 37.7 µM).
With `CC(C)=CCC1(C)C(=O)C(C(=O)C(C)C)=C(O)C2=C1OC(C)(C)C=C2` (stereo in doubt; 7a), the result in experiment [1] was inactive.
As to `CC(C)=CCC1(C)C(=O)C(C(=O)C(C)C)=C(O)C2=C1OC(C)(C)C=C2` (stereo in doubt; 7a) [HYPERGUINONE B], the MIC in the experiment on Bacillus cereus (setting [2]) turned out to be 32 µg/mL (≈ 92.9 µM). In addition, the IC50 in the experiment on KB (setting [4]) came out at 13 µg/mL (≈ 37.7 µM).
For `CC(C)=CC[C@@H]1C[C@@]2(C)C(=O)[C@](CC=C(C)C)(C(=O)C(C(=O)C(C)C)=C2O)C1(C)C` (stereo in doubt; 8), the MIC in the experiment on Bacillus cereus (setting [2]) came to 8 µg/mL (≈ 19.3 µM); in experiment [1] (setting [3]), 8 µg/mL (≈ 19.3 µM); in the experiment on Micrococcus luteus, 16 µg/mL (≈ 38.6 µM). The IC50 with KB (kb) came to 3.2 µg/mL (≈ 7.72 µM).
On to `O=C(N[C@H](CO)[C@H](O)c1ccc([N+](=O)[O-])cc1)C(Cl)Cl` [CHLORAMPHENICOL], for which the MIC amounted to 2 µg/mL (≈ 6.19 µM) in the experiment on Bacillus cereus (setting [2]), 4 µg/mL (≈ 12.4 µM) in experiment [1] (setting [3]) and 2 µg/mL (≈ 6.19 µM) against Micrococcus luteus.
In the case of `CC(C)=CC[C@@H]1C[C@]2(C)C(=O)[C@@](C(=O)C(C)C)(C(=O)C3=C2OC(C)(C)C=C3)C1(C)C` [PAPUAFORIN A], the MIC with Bacillus cereus (setting [2]) was found to be 64 µg/mL (≈ 155 µM). Moreover, the result in experiment [1] was inactive. Moreover, the IC50 in the experiment on KB (setting [4]) worked out at 7.5 µg/mL (≈ 18.2 µM).
For the compound `CCC(C)C(=O)[C@]12C(=O)C3=C(OC(C)(C)C=C3)[C@](C)(C[C@@H](CC=C(C)C)C1(C)C)C2=O` (stereo partly specified) [PAPUAFORIN C], the MIC in the experiment with Bacillus cereus (setting [2]) stood at 64 µg/mL (≈ 150 µM); in the experiment with Micrococcus luteus, 32 µg/mL (≈ 75 µM). For the same compound, the outcome in experiment [1] was inactive. For the same compound, the IC50 in the experiment with KB (setting [4]) turned out to be 4.9 µg/mL (≈ 11.5 µM).
On to `CCC(C)C(=O)[C@]12C(=O)C3=C(OC(C)(C)C=C3)[C@](C)(C[C@@H](CC=C(C)C)[C@]1(C)CCC=C(C)C)C2=O` (stereo partly specified) [PAPUAFORIN D], for which the MIC with Bacillus cereus (setting [2]) came out at 128 µg/mL (≈ 259 µM). Also, the outcome in experiment [1] was inactive. Besides, the IC50 in the experiment on KB (setting [4]) stood at 6.6 µg/mL (≈ 13.3 µM).
Consider `CC(C)=CCC[C@@]1(C)[C@H](CC=C(C)C)C[C@]2(C)C(=O)[C@@]1(C(=O)C(C)C)C(=O)C1=C2OC(C)(C)C=C1` [PAPUAFORIN E], for which the MIC was determined as 64 µg/mL (≈ 133 µM) in the experiment on Bacillus cereus (setting [2]) and 32 µg/mL (≈ 66.6 µM) in experiment [1] (setting [3]). The IC50 in the experiment with KB (setting [4]) was 5.6 µg/mL (≈ 11.6 µM).
`COc1cc([C@@H]2c3cc4c(cc3[C@H](O)[C@H]3COC(=O)[C@H]23)OCO4)cc(OC)c1OC` [PODOFILOX]: the IC50 in the experiment on KB (setting [4]) was 0.006 µg/mL (≈ 0.0145 µM).
